The nature of experiment [1]: Antiproliferative activity against human WM793 cells after 3 days by SRB assay. In kind it is functional. To be noted: read-out: ED50 (the source's name). A digest of the protocol: (§1)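 WM3211 or WM793 melanoma cells in high-glucose DMEM with 8% Fetal Clone III, 3.5% horse serum and 5 mM Glutamax. Seeded at 20,000 cells/ml and rested 24 h. Serial 1:1 dilutions from 2 mg/ml DMSO stocks, incubated 72 h. Vehicle 0.2% DMSO. Cells fixed and stained with 0.5% SRB, dye eluted in Tris pH 10, A540 read. ED50 is the 50%-of-vehicle value taken from mean curves of three independent experiments.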
A general note: Sulforhodamine B stains cellular protein and so reports cell mass.

Experiment [2] has as its system WM793. Description: Induction of apoptosis in human WM793 cells assessed as mitochondrial fragmentation upto 4 ug/ml by flow cytometry. In kind it is functional, cell-based.
Experiment [3] concerns WM3211. As to the kind of experiment: Induction of apoptosis in human WM3211 cells assessed as mitochondrial fragmentation upto 4 ug/ml by flow cytometry. Format: functional, cell-based. (In general: A flow cytometer gives signals particle by particle.)
Experiment [4] deals with WM3211. As to the kind of experiment: Induction of apoptosis in human WM3211 cells assessed as mitochondrial depolarization upto 4 ug/ml by flow cytometry. In kind it is functional, cell-based. Summed up: (§2)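 Cells suspended at 30,000 cells/ml in culture medium and exposed to compound at the single top test concentration for 5 h. TMRM added to 100 nM final for a further 60 min, then analysed by flow cytometry without medium replacement. Fluorescence given as percent of the DMSO vehicle control for each line. Mean of three independent experiments, SEM.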

Experiment [5] concerns WM793. Description: Induction of apoptosis in human WM793 cells assessed as reduction in mitochondrial polarization upto 4 ug/ml by flow cytometry. Format: functional, cell-based. Summed up: as §2
Experiment [6] can be described thus: Antiproliferative activity against human WM3211 cells after 3 days by SRB assay. Format: functional. The following applies: read-out: ED50 (the source's name). A digest of the protocol: as §1
The test system of experiment [7] is WM793. As to the kind of experiment: Induction of apoptosis in human WM793 cells assessed as change in fluorescence intensity using TMRM labeling by flow cytometry. In kind it is functional, cell-based. Summed up: as §2
In experiment [8] the test system is WM3211. As to the kind of experiment: Induction of apoptosis in human WM3211 cells assessed as change in mitochondrial morphology upto 4 ug/ml by flow cytometry. Format: functional, cell-based.
Experiment [9] concerns WM3211. Description: Induction of apoptosis in human WM3211 cells assessed as change in fluorescence intensity using TMRM labeling by flow cytometry. In kind it is functional, cell-based. Summed up: as §2
For experiment [10], the system named is WM793. As to the kind of experiment: Induction of apoptosis in human WM793 cells assessed as vacuolization upto 4 ug/ml by flow cytometry. In kind it is functional, cell-based.
A short description of experiment [11]: Antiproliferative activity against human WM3211 cells at 4 ug/ml after 3 days by SRB assay. Format: functional. Summed up:
(§3)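 SRB proliferation in WM3211 or WM793 cells at the top concentration of the dilution series, after three days of exposure. Cells seeded at 20,000 cells/ml, with compound added after 24 h recovery. Vehicle control 0.2% DMSO. Growth read as A540 of Tris-eluted SRB and expressed as percent of vehicle control.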

Experiment [12] can be described thus: Antiproliferative activity against human WM793 cells at 4 ug/ml after 3 days by SRB assay. Format: functional. Summed up:
as §3

This passage reports EC50 and Activity results from ChEMBL document CHEMBL1212901, “Dimethylaminopyridine derivatives of lupane triterpenoids are potent disruptors of mitochondrial structure and function” (2010).

Active and inactive are the calls of the source. No cut-off for these calls is given here.

For `C=C(C)[C@@H]1CC[C@]2(COC(=O)C(CC)[n+]3ccc(N(C)C)cc3)CC[C@]3(C)[C@H](CC[C@@H]4[C@@]5(C)CC[C@H](OC(=O)C(CC)[n+]6ccc(N(C)C)cc6)C(C)(C)[C@@H]5CC[C@]43C)[C@@H]12` (stereo partly drawn), the EC50 in [1] (Homo sapiens, WM793, 72 h) stood at 500 nM; in experiment [6] (Homo sapiens, WM3211, 72 h), 300 nM. In addition, the outcome in experiment [2], in [3], in [4], in experiment [5] and in experiment [7] was Active.
Take `C=C(C[n+]1ccc(N(C)C)cc1)[C@@H]1CC[C@]2(COC(=O)C(C)[n+]3ccc(N(C)C)cc3)CC[C@]3(C)[C@H](CC[C@@H]4[C@@]5(C)CC[C@H](OC(=O)C(C)[n+]6ccc(N(C)C)cc6)C(C)(C)[C@@H]5CC[C@]43C)[C@@H]12` (stereo partly drawn) [listing 1 of 3 here]: the EC50 in experiment [1] (Homo sapiens, WM793, 72 h) was > 3500 nM; in [6] (Homo sapiens, WM3211, 72 h) it was > 3500 nM.
Regarding `C=C(C)[C@@H]1CC[C@]2(CO)CC[C@]3(C)[C@H](CC[C@@H]4[C@@]5(C)CC[C@H](OC(=O)C[n+]6ccc(N(C)C)cc6)C(C)(C)[C@@H]5CC[C@]43C)[C@@H]12` [listing 1 of 3 here], the EC50 in [1] (Homo sapiens, WM793, 72 h) came to 2500 nM; in experiment [6] (Homo sapiens, WM3211, 72 h), 600 nM.
Regarding `C=C(C)[C@@H]1CC[C@]2(COC(=O)C[n+]3ccc(N(C)C)cc3)CC[C@]3(C)[C@H](CC[C@@H]4[C@@]5(C)CC[C@H](OC(=O)C[n+]6ccc(N(C)C)cc6)C(C)(C)[C@@H]5CC[C@]43C)[C@@H]12` [listing 1 of 3 here], the result in experiment [2], in experiment [3], in [4], in experiment [5] and in experiment [7] was Active.
In the case of `C=C(C[n+]1ccc(N(C)C)cc1)[C@@H]1CC[C@]2(C(=O)O)CC[C@]3(C)[C@H](CC[C@@H]4[C@@]5(C)CC[C@H](OC(=O)C[n+]6ccc(N(C)C)cc6)C(C)(C)[C@@H]5CC[C@]43C)[C@@H]12` [listing 1 of 3 here], the outcome in experiment [8] and in [4] was inactive. The result in [9] and in [7] was Active.
In the case of `C=C(C)[C@@H]1CC[C@]2(CO)CC[C@]3(C)[C@H](CC[C@@H]4[C@@]5(C)CC[C@H](OC(=O)C[n+]6ccc(N(C)C)cc6)C(C)(C)[C@@H]5CC[C@]43C)[C@@H]12` [listing 2 of 3 here], the outcome in [8], in [10], in [4] and in [5] was Active.
On to `C=C(C[n+]1ccc(N(C)C)cc1)[C@@H]1CC[C@]2(C(=O)O)CC[C@]3(C)[C@H](CC[C@@H]4[C@@]5(C)CC[C@H](OC(=O)C[n+]6ccc(N(C)C)cc6)C(C)(C)[C@@H]5CC[C@]43C)[C@@H]12` [listing 2 of 3 here], for which the EC50 in experiment [1] and in experiment [6] was > 4700 nM each time.
In the case of `C=C(C[n+]1ccc(N(C)C)cc1)[C@@H]1CC[C@]2(C(=O)O)CC[C@]3(C)[C@H](CC[C@@H]4[C@@]5(C)CC[C@H](O)C(C)(C)[C@@H]5CC[C@]43C)[C@@H]12`, the EC50 was > 6100 nM in [1] (Homo sapiens, WM793, 72 h) and > 6100 nM in experiment [6] (Homo sapiens, WM3211, 72 h). The result in experiment [8] and in [4] was inactive. In addition, the outcome in experiment [9] and in experiment [7] was Active.
Regarding `C=C(C)[C@@H]1CC[C@]2(COC(=O)C(C)[n+]3ccc(N(C)C)cc3)CC[C@]3(C)[C@H](CC[C@@H]4[C@@]5(C)CC[C@H](O)C(C)(C)[C@@H]5CC[C@]43C)[C@@H]12` (stereo partly drawn), the EC50 in [1] (Homo sapiens, WM793, 72 h) stood at 2600 nM; in [6] (Homo sapiens, WM3211, 72 h), 800 nM. The outcome in [8], in experiment [4] and in experiment [9] was Active.
Consider `C=C(C)[C@@H]1CC[C@]2(COC(=O)C[n+]3ccc(N(C)C)cc3)CC[C@]3(C)[C@H](CC[C@@H]4[C@@]5(C)CC[C@H](OC(=O)C[n+]6ccc(N(C)C)cc6)C(C)(C)[C@@H]5CC[C@]43C)[C@@H]12` [listing 2 of 3 here], for which the EC50 in experiment [1] and in [6] was 500 nM each time.
In the case of `C=C(C[n+]1ccc(N(C)C)cc1)[C@@H]1CC[C@]2(C(=O)O)CC[C@]3(C)[C@H](CC[C@@H]4[C@@]5(C)CC[C@H](OC(=O)C[n+]6ccc(N(C)C)cc6)C(C)(C)[C@@H]5CC[C@]43C)[C@@H]12` [listing 3 of 3 here], the EC50 was > 4400 nM in [1] (Homo sapiens, WM793, 72 h) and > 4400 nM in experiment [6] (Homo sapiens, WM3211, 72 h).
With `C=C(C)[C@@H]1CC[C@]2(COC(=O)C(C)[n+]3ccc(N(C)C)cc3)CC[C@]3(C)[C@H](CC[C@@H]4[C@@]5(C)CC[C@H](OC(=O)C(C)[n+]6ccc(N(C)C)cc6)C(C)(C)[C@@H]5CC[C@]43C)[C@@H]12` (stereo partly drawn), the EC50 was 500 nM in experiment [1] (Homo sapiens, WM793, 72 h) and 500 nM in experiment [6] (Homo sapiens, WM3211, 72 h). The result in [2], in experiment [3], in experiment [4], in experiment [5] and in [7] was Active.
For `C=C(C)[C@@H]1CC[C@]2(COC(=O)CC[n+]3ccc(N(C)C)cc3)CC[C@]3(C)[C@H](CC[C@@H]4[C@@]5(C)CC[C@H](OC(=O)CC[n+]6ccc(N(C)C)cc6)C(C)(C)[C@@H]5CC[C@]43C)[C@@H]12`, the EC50 in experiment [1] (Homo sapiens, WM793, 72 h) is 800 nM; in experiment [6] (Homo sapiens, WM3211, 72 h) it was 600 nM. Also, the outcome in experiment [2], in [3], in experiment [4], in [5] and in experiment [7] was Active.
As to `C=C(C)[C@@H]1CC[C@]2(CO)CC[C@]3(C)[C@H](CC[C@@H]4[C@@]5(C)CC[C@H](OC(=O)C[n+]6ccc(N(C)C)cc6)C(C)(C)[C@@H]5CC[C@]43C)[C@@H]12` [listing 3 of 3 here], the figures for the EC50 in experiment [1] and in experiment [6] were 1900 nM and 300 nM, respectively.
Turning to `C=C(C[n+]1ccc(N(C)C)cc1)[C@@H]1CC[C@]2(COC(=O)C(C)[n+]3ccc(N(C)C)cc3)CC[C@]3(C)[C@H](CC[C@@H]4[C@@]5(C)CC[C@H](OC(=O)C(C)[n+]6ccc(N(C)C)cc6)C(C)(C)[C@@H]5CC[C@]43C)[C@@H]12` (stereo partly drawn) [listing 2 of 3 here], the result in experiment [8] and in [4] was inactive. Moreover, the result in [9] and in experiment [7] was Active.
Take `C=C(C)[C@@H]1CC[C@]2(COC(=O)C[n+]3ccc(N(C)C)cc3)CC[C@]3(C)[C@H](CC[C@@H]4[C@@]5(C)CC[C@H](OC(=O)C[n+]6ccc(N(C)C)cc6)C(C)(C)[C@@H]5CC[C@]43C)[C@@H]12` [listing 3 of 3 here]: the EC50 in [1] (Homo sapiens, WM793, 72 h) was found to be 400 nM; in [6] (Homo sapiens, WM3211, 72 h), 400 nM.
As to `C=C(C)[C@@H]1CC[C@]2(COC(=O)CCC[n+]3ccc(N(C)C)cc3)CC[C@]3(C)[C@H](CC[C@@H]4[C@@]5(C)CC[C@H](OC(=O)CCC[n+]6ccc(N(C)C)cc6)C(C)(C)[C@@H]5CC[C@]43C)[C@@H]12`, the EC50 in [1] (Homo sapiens, WM793, 72 h) turned out to be 1300 nM; in experiment [6] (Homo sapiens, WM3211, 72 h), 700 nM. In addition, the outcome in experiment [8], in experiment [4], in [5] and in experiment [9] was Active.
Consider `C=C(C[n+]1ccc(N(C)C)cc1)[C@@H]1CC[C@]2(COC(=O)C(C)[n+]3ccc(N(C)C)cc3)CC[C@]3(C)[C@H](CC[C@@H]4[C@@]5(C)CC[C@H](OC(=O)C(C)[n+]6ccc(N(C)C)cc6)C(C)(C)[C@@H]5CC[C@]43C)[C@@H]12` (stereo partly drawn) [listing 3 of 3 here], for which the EC50 in experiment [1] and in [6] was > 3800 nM throughout.
Take `C=C(C)[C@@H]1CC[C@]2(C(=O)O)CC[C@]3(C)[C@H](CC[C@@H]4[C@@]5(C)CC[C@H](OC(=O)C[n+]6ccc(N(C)C)cc6)C(C)(C)[C@@H]5CC[C@]43C)[C@@H]12.[Br-]`: the Activity in [11] and in experiment [12] was 40% each time. The EC50 in [1] (Homo sapiens, WM793, 72 h) is 5700 nM; in experiment [6] (Homo sapiens, WM3211, 72 h), 2600 nM. Moreover, the outcome in experiment [8], in [9] and in [7] was Active.
